Series [1] deals with Jurkat. The experiment in a line: Cytotoxicity against human Jurkat cells at 1 uM. It is filed as functional, cell-based. The method in brief: (§1)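 Jurkat human T-cell leukemia cells exposed to compounds at 10⁻²–10 μM. Proliferation read by ³H-thymidine incorporation and expressed as stimulation index (SI). Mean ± SE, n = 4.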
The nature of series [2]: Toxicity in sheep erythrocytes assessed as induction of hemolysis. The series is classed as cell-based, Ovis aries, Erythrocyte. The note with it: read-out: HD50 (the source's name). The gist of the method: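 Hemolysis measured on sheep erythrocytes, tested up to 400 μg/mL. Activity expressed as HC50 (μg/mL).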
For series [3], the system named is Jurkat. Put plainly: Immunomodulatory effect in human Jurkat cells assessed as cell proliferation stimulation index at 1 to 10 uM by [3H]thymidine incorporation assay.
Series [4] relates to Jurkat. The experiment in a line: Cytotoxicity against human Jurkat cells at =>10 uM. It is filed as functional, cell-based. The gist of the method: as §1
The subject of series [5] is Jurkat. Put plainly: Immunomodulatory effect in human Jurkat cells assessed as cell proliferation stimulation index at 0.01 uM by [3H]thymidine incorporation assay.
In series [6] the test system is Jurkat. The experiment in a line: Immunomodulatory effect in human Jurkat cells by [3H]thymidine incorporation assay.
Series [7] deals with Jurkat. Put plainly: Inhibition of human Jurkat cell proliferation at 1 uM by [3H]thymidine incorporation assay.

The source made the active and inactive calls. The rule behind the calls is not given here. Where only a bound is given, the exact number is not on record here.

For `CC(=O)N[C@H]1[C@H](O[C@H]2CC[C@]3(C)[C@H]4CC=C5[C@@H]6CC(C)(C)[C@@H](O)C[C@]6(C(=O)O)[C@H](O)C[C@@]5(C)[C@]4(C)CC[C@H]3C2(C)C)O[C@H](CO[C@@H]2O[C@H](C)[C@H](O)[C@H](O)[C@H]2O[C@@H]2OC[C@@H](O)[C@H](O)[C@H]2O)[C@@H](O)[C@@H]1O`, the Activity result in the series on Jurkat [1] was “Not toxic”. Further, the HC50 in series [2] is greater than 400 µg/mL. The outcome in the series with Jurkat [3] was Active.
`C=CC(C)(CC/C=C(\CO)C(=O)O[C@H]1C[C@]2(C(=O)O)[C@H](O)C[C@]3(C)C(=CC[C@@H]4[C@@]5(C)CC[C@H](O[C@@H]6O[C@H](CO[C@@H]7O[C@H](C)[C@H](O)[C@H](O)[C@H]7O[C@@H]7OC[C@@H](O)[C@H](O)[C@H]7O)[C@@H](O)[C@H](O)[C@H]6O[C@@H]6O[C@H](CO)[C@@H](O)[C@H](O)[C@H]6O)C(C)(C)[C@@H]5CC[C@]43C)[C@@H]2CC1(C)C)O[C@@H]1O[C@@H](C)[C@H](O)[C@@H](O)[C@@H]1O` (stereo not given in full): in the series with Jurkat [4], the Activity entry is “Toxic”. Moreover, the HC50 in series [2] is greater than 400 µg/mL.
As for `CC(=O)N[C@H]1[C@H](O[C@H]2CC[C@]3(C)[C@H]4CC=C5[C@@H]6CC(C)(C)[C@@H](OC(=O)c7ccccc7O)C[C@]6(C(=O)O[C@@H]6O[C@H](CO)[C@@H](O)[C@H](O)[C@H]6O[C@@H]6O[C@@H](C)[C@H](O[C@@H]7O[C@@H](CO)[C@H](O)[C@H]7O)[C@@H](O[C@@H]7O[C@H](CO)[C@@H](O)[C@H](O)[C@H]7O)[C@H]6O)[C@H](O)C[C@@]5(C)[C@]4(C)CC[C@H]3C2(C)C)O[C@H](CO[C@@H]2O[C@H](C)[C@H](O)[C@H](O)[C@H]2O[C@@H]2OC[C@@H](O)[C@H](O)[C@H]2O)[C@@H](O)[C@@H]1O` [ADIANTHIFOLIOSIDE A], the Activity result in the series on Jurkat [1] is “Toxic”. Besides, in series [2], the HC50 was found to be 17.5 µg/mL.
Turning to `C[C@@H]1O[C@@H](O[C@H]2[C@H](OC(=O)[C@]34C[C@H](OC(=O)c5ccccc5O)C(C)(C)C[C@H]3C3=CC[C@@H]5[C@@]6(C)CC[C@H](O[C@@H]7O[C@H](CO[C@@H]8O[C@H](C)[C@H](O)[C@H](O)[C@H]8O[C@@H]8OC[C@@H](O)[C@H](O)[C@H]8O)[C@@H](O)[C@H](O)[C@H]7O[C@@H]7O[C@H](CO)[C@@H](O)[C@H](O)[C@H]7O)C(C)(C)[C@@H]6CC[C@@]5(C)[C@]3(C)C[C@H]4O)O[C@H](CO)[C@@H](O)[C@@H]2O)[C@H](O)[C@H](O[C@@H]2O[C@H](CO)[C@@H](O)[C@H](O)[C@H]2O)[C@H]1O[C@@H]1O[C@@H](CO)[C@H](O)[C@H]1O` [ADIANTHIFOLIOSIDE B], the figures for the Activity with Jurkat [5] and with Jurkat [6] were 1.21 and “Dose-dependent effect”, respectively. Besides, the result in the series on Jurkat [7] was Active.

Values taken from ChEMBL document CHEMBL1150676, “Two new biologically active triterpenoidal saponins acylated with salicylic acid from Albizia adianthifolia” (J Nat Prod, 2003).
